Tests used:
[1] = biological target: Prostaglandin G/H synthase 1 (Homo sapiens) (UniProt P23219); conditions: at 100 µM;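 note: recombinant human COX-1 enzyme, activity read out as PGE2 production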
[2] = biological target: CYP2C9 (Homo sapiens, UniProt P11712); test: Metabolic stability in presence of human recombinant CYP2C9 at 1 uM after 30 mins; type: ADME
In short: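 Recombinant human CYP2C9 (Bactosomes), 5 pmol per reaction, in […] buffer pH 7.4 with 1 mM NADPH. Compound 1 µM, added in acetonitrile (2.5% final). 10 min preincubation at 37 °C, reaction started with NADPH, sampled at 0 and 30 min, stopped with ice-cold acetonitrile. Parent remaining quantified by LC/MS/MS as % metabolized. Run in duplicate.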

[3] = biological target: T1, Prostaglandin G/H synthase 2 (Homo sapiens) (UniProt P35354); conditions: at 100 µM;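 note: recombinant enzyme assay, activity read out as PGE2 generation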
T1 sequence (whole entry): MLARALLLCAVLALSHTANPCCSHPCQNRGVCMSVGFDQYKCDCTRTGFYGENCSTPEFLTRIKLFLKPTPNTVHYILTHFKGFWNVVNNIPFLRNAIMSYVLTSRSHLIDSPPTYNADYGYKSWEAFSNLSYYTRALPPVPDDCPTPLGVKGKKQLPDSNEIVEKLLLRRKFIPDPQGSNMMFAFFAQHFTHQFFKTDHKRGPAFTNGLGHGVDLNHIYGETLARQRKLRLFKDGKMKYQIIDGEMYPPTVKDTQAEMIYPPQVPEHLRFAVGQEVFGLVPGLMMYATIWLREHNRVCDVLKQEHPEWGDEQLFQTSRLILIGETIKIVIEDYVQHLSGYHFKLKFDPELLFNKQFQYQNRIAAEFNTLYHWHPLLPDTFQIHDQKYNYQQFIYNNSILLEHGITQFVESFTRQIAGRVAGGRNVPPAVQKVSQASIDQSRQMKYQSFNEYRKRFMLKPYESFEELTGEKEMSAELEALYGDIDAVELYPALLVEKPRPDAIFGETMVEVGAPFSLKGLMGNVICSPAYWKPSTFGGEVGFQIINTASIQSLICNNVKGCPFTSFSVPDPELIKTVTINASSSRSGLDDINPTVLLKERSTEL

Sequence of CYP2C9 (P11712 whole entry): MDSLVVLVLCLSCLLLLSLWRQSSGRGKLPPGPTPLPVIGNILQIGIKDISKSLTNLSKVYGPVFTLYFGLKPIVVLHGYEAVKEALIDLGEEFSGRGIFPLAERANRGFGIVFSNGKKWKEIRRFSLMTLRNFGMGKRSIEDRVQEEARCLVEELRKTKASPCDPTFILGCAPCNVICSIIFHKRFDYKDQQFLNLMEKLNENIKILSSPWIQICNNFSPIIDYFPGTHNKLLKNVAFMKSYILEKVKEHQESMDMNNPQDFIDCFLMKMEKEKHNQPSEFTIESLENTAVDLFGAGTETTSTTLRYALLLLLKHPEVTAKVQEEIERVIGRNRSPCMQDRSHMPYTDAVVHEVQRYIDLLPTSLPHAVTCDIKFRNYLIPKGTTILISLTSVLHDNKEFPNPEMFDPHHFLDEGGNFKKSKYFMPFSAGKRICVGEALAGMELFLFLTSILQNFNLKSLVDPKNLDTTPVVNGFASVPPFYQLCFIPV
Sequence of Prostaglandin G/H synthase 1 (Homo sapiens) (P23219 whole entry): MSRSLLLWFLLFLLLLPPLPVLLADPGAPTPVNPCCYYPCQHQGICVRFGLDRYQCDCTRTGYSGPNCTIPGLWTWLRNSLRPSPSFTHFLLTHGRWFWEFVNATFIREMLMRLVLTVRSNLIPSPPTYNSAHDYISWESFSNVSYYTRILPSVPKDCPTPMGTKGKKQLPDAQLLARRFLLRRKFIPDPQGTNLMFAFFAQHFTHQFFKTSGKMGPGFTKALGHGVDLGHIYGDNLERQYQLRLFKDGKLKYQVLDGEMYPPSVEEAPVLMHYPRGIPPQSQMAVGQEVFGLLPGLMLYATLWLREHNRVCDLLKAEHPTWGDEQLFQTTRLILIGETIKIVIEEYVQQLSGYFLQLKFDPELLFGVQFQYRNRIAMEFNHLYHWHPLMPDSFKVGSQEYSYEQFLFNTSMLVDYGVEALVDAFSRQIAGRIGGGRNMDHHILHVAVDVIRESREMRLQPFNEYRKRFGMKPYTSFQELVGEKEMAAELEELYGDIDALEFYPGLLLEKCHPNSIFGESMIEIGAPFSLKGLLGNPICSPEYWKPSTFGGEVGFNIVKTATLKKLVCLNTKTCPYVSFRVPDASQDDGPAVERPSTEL

| SMILES | inhibition [1] [%] | metabolized at 0.5 h, 1 µM [2] [%] | inhibition [3] [%] |
| --- | --- | --- | --- |
| Cc1ccc(-c2cc(C(F)(F)F)nn2-c2ccc(C(=O)O)cc2)cc1 | 67 | 29 | 26 |
| Cc1ccc(-c2cc(C(F)(F)F)nn2-c2ccc(S(C)(=O)=O)cc2)cc1 | 99 | 81 | 92 |
| NS(=O)(=O)c1ccc(-n2nc(C(F)(F)F)cc2-c2ccc(C(F)(F)F)cc2)cc1 |  | 0 |  |
| Cc1ccc(-c2cc(C(F)(F)F)nn2-c2ccc(S(N)(=O)=O)cc2)cc1 [CELECOXIB] |  | 94 |  |
| Cc1ccc(-c2cc(C(F)(F)F)nn2-c2ccc(CC(=O)O)cc2)cc1 | 88 | 10 | 95 |
| CSc1ccc(-n2nc(C(F)(F)F)cc2-c2ccc(C)cc2)cc1 | 95 | 87 | 99 |
| Cc1ccc(-c2cc(C(F)(F)F)nn2-c2ccc([S+](C)[O-])cc2)cc1 (stereo unspecified) | 82 | 48 | 99 |
| O=C(O)c1ccc(-n2nc(C(F)(F)F)cc2-c2ccc(C(F)(F)F)cc2)cc1 | 28 | 29 | 6 |
| CCOC(=O)c1ccc(-n2nc(C(F)(F)F)cc2-c2ccc(C)cc2)cc1 | 55 | 88 | 87 |
| CCOC(=O)c1ccc(-n2nc(C(F)(F)F)cc2-c2ccc(C(F)(F)F)cc2)cc1 | 55 | 2 | 96 |
| Cc1ccc(-c2cc(C(=O)O)nn2-c2ccc(S(N)(=O)=O)cc2)cc1 | 66 | 61 | 43 |
| O=C(O)Cc1ccc(-n2nc(C(F)(F)F)cc2-c2ccc(C(F)(F)F)cc2)cc1 | 96 | 4 | 93 |
| Cc1ccc(-c2cc(C(F)(F)F)nn2-c2ccc(C)cc2)cc1 |  | 30 |  |
| Cc1ccc(-c2cc(-c3ccccc3)nn2-c2ccc(S(N)(=O)=O)cc2)cc1 | 100 | 49 | 92 |
